Converted amounts (≈) assume the structure as drawn. The source made the active and inactive calls. The calls are words filed in the database; no cut-off is given here.

The values below come from ChEMBL document CHEMBL4387707, “Structure-Activity Relationships for Itraconazole-Based Triazolone Analogues as Hedgehog Pathway Inhibitors” (J Med Chem, 2019).

The target of one data set is Protein smoothened (Mus musculus, UniProt P56726). Nature of the data set: Inhibition of smo-mediated hedgehog signaling pathway in mouse ASZ001 cells assessed as decrease in Gli1 mRNA expression after 48 hrs by qPCR method. It counts as cell-based. An outline of the steps: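 Gli1 mRNA measured by qPCR after 48 h incubation with compound, normalized to actin as internal control. Concentrations judged cytotoxic (by visual assessment and/or a significant drop in actin expression) were excluded from analysis. IC50 given as mean ± SEM of at least two separate experiments, each in triplicate.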
Protein smoothened, sequence (P56726 whole entry): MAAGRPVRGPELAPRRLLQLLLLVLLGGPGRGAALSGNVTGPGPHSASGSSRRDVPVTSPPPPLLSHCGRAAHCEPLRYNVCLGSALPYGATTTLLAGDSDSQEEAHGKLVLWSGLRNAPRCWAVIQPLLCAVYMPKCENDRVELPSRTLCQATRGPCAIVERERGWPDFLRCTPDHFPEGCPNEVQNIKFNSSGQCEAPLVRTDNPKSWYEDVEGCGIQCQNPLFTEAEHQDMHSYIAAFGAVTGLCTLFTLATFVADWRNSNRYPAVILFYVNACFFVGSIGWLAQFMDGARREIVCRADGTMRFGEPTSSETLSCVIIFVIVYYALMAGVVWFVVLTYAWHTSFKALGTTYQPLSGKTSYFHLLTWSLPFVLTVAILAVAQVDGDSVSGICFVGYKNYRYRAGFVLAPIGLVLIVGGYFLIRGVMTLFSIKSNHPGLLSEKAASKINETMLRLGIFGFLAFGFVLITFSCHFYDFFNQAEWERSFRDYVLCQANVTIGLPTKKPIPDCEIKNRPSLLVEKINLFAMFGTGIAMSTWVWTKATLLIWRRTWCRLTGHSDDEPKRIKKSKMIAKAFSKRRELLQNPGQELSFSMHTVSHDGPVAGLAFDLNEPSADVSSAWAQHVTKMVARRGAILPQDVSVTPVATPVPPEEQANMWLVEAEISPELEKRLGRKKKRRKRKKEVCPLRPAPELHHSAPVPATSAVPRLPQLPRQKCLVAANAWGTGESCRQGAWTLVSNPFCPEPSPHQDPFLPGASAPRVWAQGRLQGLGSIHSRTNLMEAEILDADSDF

Data set [1] in a line: Kinetic solubility of the compound in PBS at pH 7.4 by UPLC-MS/MS analysis. It counts as physicochemical. To be noted: read-out: Kinetic_solubility.
A short description of data set [2]: Half life in human liver microsomes at 1 uM by UPLC-MS/MS analysis. It is filed as ADME, Microsome. In general terms: Liver microsomes are vesicles of endoplasmic reticulum, rich in cytochrome P450 enzymes.
For a further data set, the system named is Medulloblastoma cell. Nature of the data set: Antiproliferative activity against medulloblastoma cells derived from conditional patched knockout mouse after 48 hrs by [3H]-thymidine incorporation assay. It counts as functional. In a few lines:
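Cells are MERP medulloblastoma cells isolated from Math1-Cre-ER;Ptcfl/fl mouse tumors and cultured in vitro. Compounds were incubated for 48 h before the growth read-out. GI50 is the mean ± SEM of at least two separate experiments, each run in triplicate.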
Background: Uptake of a labelled nucleoside into DNA is a usual measure of proliferation.

Another data set concerns the target Cytochrome P450 3A4 (Homo sapiens, UniProt P08684). The data set is described as follows: Inhibition of CYP3A4 (unknown origin) using midazolam as substrate by UPLC-MS/MS analysis. It is filed as ADME.
The target of data set [3] is Voltage-gated inwardly rectifying potassium channel KCNH2 (Homo sapiens, UniProt Q12809). The data set is described as follows: Inhibition of human ERG.
Voltage-gated inwardly rectifying potassium channel KCNH2, sequence (Q12809 whole entry): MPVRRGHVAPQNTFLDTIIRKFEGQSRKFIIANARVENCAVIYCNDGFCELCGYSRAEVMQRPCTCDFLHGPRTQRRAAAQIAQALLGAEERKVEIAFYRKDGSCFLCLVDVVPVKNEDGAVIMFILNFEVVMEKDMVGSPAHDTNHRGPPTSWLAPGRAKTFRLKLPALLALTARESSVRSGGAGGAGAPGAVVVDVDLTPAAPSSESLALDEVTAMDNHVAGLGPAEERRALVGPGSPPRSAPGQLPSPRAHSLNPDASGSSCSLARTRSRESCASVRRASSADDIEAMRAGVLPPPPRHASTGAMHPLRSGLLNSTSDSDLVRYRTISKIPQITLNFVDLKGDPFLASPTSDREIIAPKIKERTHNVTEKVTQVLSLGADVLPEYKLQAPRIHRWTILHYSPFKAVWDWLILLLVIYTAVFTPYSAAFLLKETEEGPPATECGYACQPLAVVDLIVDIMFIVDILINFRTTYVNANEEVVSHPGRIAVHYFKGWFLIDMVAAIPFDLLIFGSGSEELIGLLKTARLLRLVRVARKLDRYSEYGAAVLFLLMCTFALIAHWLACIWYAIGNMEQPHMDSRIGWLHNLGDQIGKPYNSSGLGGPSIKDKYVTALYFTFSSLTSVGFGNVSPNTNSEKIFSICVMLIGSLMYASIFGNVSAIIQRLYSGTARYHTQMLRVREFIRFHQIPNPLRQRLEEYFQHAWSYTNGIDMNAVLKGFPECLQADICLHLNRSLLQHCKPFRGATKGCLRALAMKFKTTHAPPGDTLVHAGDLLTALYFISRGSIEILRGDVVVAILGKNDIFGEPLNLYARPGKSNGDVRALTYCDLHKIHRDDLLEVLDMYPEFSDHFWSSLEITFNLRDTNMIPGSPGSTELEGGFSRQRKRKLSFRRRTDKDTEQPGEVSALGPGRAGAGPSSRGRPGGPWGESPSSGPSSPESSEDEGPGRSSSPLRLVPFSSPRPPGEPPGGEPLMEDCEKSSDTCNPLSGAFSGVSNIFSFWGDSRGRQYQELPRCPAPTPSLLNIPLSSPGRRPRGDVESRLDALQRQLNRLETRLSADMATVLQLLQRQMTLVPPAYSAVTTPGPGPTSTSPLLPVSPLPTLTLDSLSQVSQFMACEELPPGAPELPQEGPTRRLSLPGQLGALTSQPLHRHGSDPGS
The species entered for the next data set is Mus musculus. Nature of the data set: Antiproliferative activity against mouse ASZ001 cells measured after 48 hrs by MTS/PMS assay. It counts as functional, cell-based.
A short description of data set [4]: Intrinsic clearance in human liver microsomes at 1 uM by UPLC-MS/MS analysis. It counts as ADME, Microsome.

Cytochrome P450 3A4, sequence (P08684 whole entry): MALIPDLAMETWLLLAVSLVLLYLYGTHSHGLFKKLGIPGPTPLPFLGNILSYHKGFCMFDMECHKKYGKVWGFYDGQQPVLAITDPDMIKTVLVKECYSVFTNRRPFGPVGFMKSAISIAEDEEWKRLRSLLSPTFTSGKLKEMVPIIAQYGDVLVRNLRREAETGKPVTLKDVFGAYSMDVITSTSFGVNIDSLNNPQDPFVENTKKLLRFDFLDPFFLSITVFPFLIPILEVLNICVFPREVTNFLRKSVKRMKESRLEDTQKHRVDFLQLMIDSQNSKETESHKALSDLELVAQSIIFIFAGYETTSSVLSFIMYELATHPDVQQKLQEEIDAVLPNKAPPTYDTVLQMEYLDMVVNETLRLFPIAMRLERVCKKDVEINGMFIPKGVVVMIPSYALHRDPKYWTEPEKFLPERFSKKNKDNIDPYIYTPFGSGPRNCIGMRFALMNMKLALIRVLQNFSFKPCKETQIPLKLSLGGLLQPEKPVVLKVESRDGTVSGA

What is called IC50 is the concentration that inhibits the measured activity by half. For `C[C@@]1(c2ccc(Cl)cc2Cl)OC[C@@H](COc2ccc(N3CCN(c4ccc(NC(=O)c5ccccn5)cc4)CC3)cc2)O1`, the IC50 at Protein smoothened is over 10 µM.

Turning to `C[C@]1(c2ccc(Cl)cc2Cl)OC[C@@H](COc2ccc(N3CCN(c4ccc(NC(=O)c5cccc(Cl)c5)cc4)CC3)cc2)O1`, the IC50 on Protein smoothened is over 10 µM.

Take `C[C@]1(c2ccc(Cl)cc2Cl)OC[C@@H](COc2ccc(N3CCN(c4ccc(NC(=O)c5ccc(O)cc5)cc4)CC3)cc2)O1`: on Protein smoothened, the IC50 was 3 µM.

For the compound `C[C@]1(c2ccc(Cl)cc2Cl)OC[C@@H](COc2ccc(N3CCN(c4ccc([N+](=O)[O-])cc4)CC3)cc2)O1`, on Protein smoothened, the IC50 turned out to be 0.26 µM.

For the compound `C[C@]1(c2ccc(Cl)cc2Cl)OC[C@@H](COc2ccc(N3CCN(c4ccc(NC(=O)c5ccncc5)cc4)CC3)cc2)O1`, at Protein smoothened, the half-inhibitory concentration (IC50) is over 10 µM.

For the compound `C[C@]1(c2ccc(Cl)cc2Cl)OC[C@@H](COc2ccc(N3CCN(c4ccc(NC(=O)c5ccccn5)cc4)CC3)cc2)O1`, at Protein smoothened, the IC50 amounted to 3.9 µM.

`C[C@@]1(c2ccc(Cl)cc2Cl)OC[C@@H](COc2ccc(N3CCN(c4ccc([N+](=O)[O-])cc4)CC3)cc2)O1`: the IC50 on Protein smoothened worked out at 0.31 µM.

Broadly, the GI50 is the concentration that inhibits growth by half. As to `C[C@]1(c2ccc(Cl)cc2Cl)OC[C@@H](COc2ccc(N3CCN(c4ccc(NC(=O)c5cccnc5)cc4)CC3)cc2)O1`, the solubility kinetic in data set [1] was 6.9 nM (≈ 4.27 ng/mL). For the same compound, in data set [2], the t1/2 worked out at 8.9 min. In the data set with Medulloblastoma cell, this compound showed a GI50 of 1.1 µM. On Cytochrome P450 3A4, this compound returned an IC50 of over 20 µM. Further, in data set [3], the “inhibition (INH)” value is recorded as under 1%.

Take `C[C@]1(c2ccc(Cl)cc2Cl)OC[C@@H](COc2ccc(N3CCN(c4ccc(-n5cn[nH]c5=O)cc4)CC3)cc2)O1`: on Protein smoothened, the IC50 stood at 0.21 µM.

Turning to `C[C@]1(c2ccc(Cl)cc2Cl)OC[C@@H](COc2ccc(N3CCN(c4ccc(NC(=O)c5ccc6ccccc6c5)cc4)CC3)cc2)O1`, the IC50 on Protein smoothened is over 10 µM.

Take `C[C@@]1(c2ccc(Cl)cc2Cl)OC[C@@H](COc2ccc(N3CCN(c4ccc(-n5cn[nH]c5=O)cc4)CC3)cc2)O1`: the IC50 on Protein smoothened amounted to 0.14 µM.

In the case of `CCC(C)n1ncn(-c2ccc(N3CCN(c4ccc(OCC5COC(Cn6cncn6)(c6ccc(Cl)cc6Cl)O5)cc4)CC3)cc2)c1=O` (configuration not stated) [ITRACONAZOLE], in data set [3], the “inhibition (INH)” value is reported as under 1%.

Turning to `C[C@]1(c2ccc(Cl)cc2Cl)OC[C@@H](COc2ccc(N3CCN(c4ccc(NC(=O)c5ccccc5)cc4)CC3)cc2)O1`, the IC50 on Protein smoothened is over 10 µM.

`C[C@@]1(c2ccc(Cl)cc2Cl)OC[C@@H](COc2ccc(N3CCN(c4ccc(NC(=O)c5ccccc5O)cc4)CC3)cc2)O1`: the IC50 at Protein smoothened is over 10 µM.

Turning to `C[C@@]1(c2ccc(Cl)cc2Cl)OC[C@@H](COc2ccc(N3CCN(c4ccc(NC(=O)c5cccnc5)cc4)CC3)cc2)O1`, the solubility kinetic in data set [1] stood at 4.2 nM (≈ 2.6 ng/mL). In addition, the t1/2 in data set [2] was 59.9 min. The GI50 in the data set with Medulloblastoma cell was over 10 µM. This compound also displayed an IC50 on Cytochrome P450 3A4 of over 30 µM.

Consider `C[C@@]1(c2ccc(Cl)cc2Cl)OC[C@@H](COc2ccc(N3CCN(c4ccc(NC(=O)c5ccc6ccccc6c5)cc4)CC3)cc2)O1`, for which the IC50 at Protein smoothened was over 10 µM.

`C[C@]1(c2ccc(Cl)cc2Cl)OC[C@@H](COc2ccc(N3CCN(c4ccc(N)cc4)CC3)cc2)O1`: the IC50 on Protein smoothened amounted to 0.39 µM.

`C[C@@]1(c2ccc(Cl)cc2Cl)OC[C@@H](COc2ccc(N3CCN(c4ccc(NC(=O)c5ccccc5)cc4)CC3)cc2)O1`: on Protein smoothened, the half-maximal inhibitory concentration (IC50) was over 10 µM.

Regarding `CC[C@@H](C)n1ncn(-c2ccc(N3CCN(c4ccc(OC[C@@H]5CO[C@@](C)(c6ccc(Cl)cc6Cl)O5)cc4)CC3)cc2)c1=O` (relative stereo), the solubility kinetic in data set [1] stood at 1560 nM (≈ 996 ng/mL). For the same compound, the IC50 on Cytochrome P450 3A4 is 1.02 µM.

In the case of `COc1cccc(C(=O)Nc2ccc(N3CCN(c4ccc(OC[C@@H]5CO[C@](C)(c6ccc(Cl)cc6Cl)O5)cc4)CC3)cc2)c1`, the IC50 at Protein smoothened amounted to 5.7 µM.

For the compound `C[C@]1(c2ccc(Cl)cc2Cl)OC[C@@H](COc2ccc(N3CCN(c4ccc(NC(=O)c5cccc(O)c5)cc4)CC3)cc2)O1`, the outcome in the data set filed under Mus musculus was Active. In data set [1], the solubility kinetic was 1.6 nM (≈ 1.02 ng/mL). Besides, the t1/2 in data set [2] was determined as 19.9 min. The same compound gave a concentration for 50% growth inhibition (GI50) with Medulloblastoma cell of 0.35 µM. At Cytochrome P450 3A4, this compound yielded an IC50 of 11.4 µM. Also, the “inhibition (INH)” value in data set [3] is on record as under 1%.

On to `CC(=O)c1cccc(C(=O)Nc2ccc(N3CCN(c4ccc(OC[C@@H]5CO[C@](C)(c6ccc(Cl)cc6Cl)O5)cc4)CC3)cc2)c1`, for which the result in the data set listed under Mus musculus was Active. Besides, in data set [1], the solubility kinetic was 1.4 nM (≈ 0.925 ng/mL). Also, in data set [2], the t1/2 is 11.4 min. Besides, at Cytochrome P450 3A4, the IC50 was over 30 µM. Further, the “inhibition (INH)” value in data set [3] was under 1%.

Turning to `C[C@]1(c2ccc(Cl)cc2Cl)OC[C@@H](COc2ccc(N3CCN(c4ccc(NC(=O)NN)cc4)CC3)cc2)O1`, in data set [1], the solubility kinetic was found to be 1.4 nM (≈ 0.801 ng/mL). The same compound showed a t1/2 in data set [2] of 11.5 min. For the same compound, the GI50 with Medulloblastoma cell worked out at 2.8 µM. The IC50 at Cytochrome P450 3A4 was over 30 µM.

On to `C[C@@]1(c2ccc(Cl)cc2Cl)OC[C@@H](COc2ccc(N3CCN(c4ccc(NC(=O)c5ccncc5)cc4)CC3)cc2)O1`, for which, at Protein smoothened, the half-inhibitory concentration (IC50) was over 10 µM.

Turning to `C[C@@]1(c2ccc(Cl)cc2Cl)OC[C@@H](COc2ccc(N3CCN(c4ccc(N)cc4)CC3)cc2)O1`, at Protein smoothened, the 50% inhibitory concentration (IC50) came to 0.92 µM.

Regarding `C[C@]1(c2ccc(Cl)cc2Cl)OC[C@@H](COc2ccc(N3CCN(c4ccc(NC(=O)c5ccsc5)cc4)CC3)cc2)O1`, the IC50 on Protein smoothened was over 10 µM.

As to `C[C@]1(c2ccc(Cl)cc2Cl)OC[C@@H](COc2ccc(N3CCN(c4ccc(NC(=O)c5ccoc5)cc4)CC3)cc2)O1`, the IC50 on Protein smoothened is over 10 µM.

On to `CC[C@@H](C)n1ncn(-c2ccc(N3CCN(c4ccc(OC[C@@H]5CO[C@](C)(c6ccc(Cl)cc6Cl)O5)cc4)CC3)cc2)c1=O` (relative stereo), for which, in data set [1], the solubility kinetic is 800 nM (≈ 511 ng/mL). The compound further yielded an IC50 at Cytochrome P450 3A4 of over 20 µM.

With `C[C@@]1(c2ccc(Cl)cc2Cl)OC[C@@H](COc2ccc(N3CCN(c4ccc(NC(=O)NN)cc4)CC3)cc2)O1`, in data set [1], the solubility kinetic was 9.3 nM (≈ 5.32 ng/mL). For the same compound, in data set [2], the t1/2 turned out to be 20.1 min. Besides, in the data set on Medulloblastoma cell, the GI50 was determined as 0.5 µM. The compound further yielded an IC50 against Cytochrome P450 3A4 of over 30 µM. The “inhibition (INH)” value in data set [3] came out at 2.2%.

On to `C[C@@]1(c2ccc(Cl)cc2Cl)OC[C@@H](COc2ccc(N3CCN(c4ccc(NC(=O)c5ccc(O)cc5)cc4)CC3)cc2)O1`, for which, on Protein smoothened, the IC50 is over 10 µM.

For the compound `C[C@]1(c2ccc(Cl)cc2Cl)OC[C@@H](COc2ccc(N3CCN(c4ccc(NC(=O)c5ccccc5O)cc4)CC3)cc2)O1`, the IC50 on Protein smoothened amounted to 2.2 µM.

In data set [4], `C[C@@]1(c2ccc(Cl)cc2Cl)OC[C@@H](COc2ccc(N3CCN(c4ccc(NC(=O)c5cccc(O)c5)cc4)CC3)cc2)O1` showed a CLH of under 3 µL/min/mg. Further, the solubility kinetic in data set [1] was determined as 1.4 nM (≈ 0.888 ng/mL). This compound also came in with a t1/2 in data set [2] of over 231 min. In the data set on Medulloblastoma cell, this compound yielded a concentration for 50% growth inhibition (GI50) of 2.8 µM. Also, the IC50 against Cytochrome P450 3A4 was over 30 µM. For the same compound, in data set [3], the “inhibition (INH)” value was 1.2%.
